For test [1], the system named is Mus musculus. In words: Immunostimulatory activity in C57BL/6 mouse assessed as inhibition of TLR7 agonist-induced KC production in serum at 5 mg/kg, sc administered 24 hrs prior to TLR7 agonist challenge measured after 2 hrs by Luminex multiplex assay. The note with it: C57BL/6, sc, route subcutaneous. It is filed as functional.
The subject of test [2] is Mus musculus. Description: Immunostimulatory activity in C57BL/6 mouse assessed as inhibition of TLR3 agonist-induced IL12 production in serum at 10 mg/kg, sc administered 24 hrs prior to TLR3 agonist challenge measured after 2 hrs by Luminex multiplex assay.
Test [3] concerns Mus musculus. In words: Immunostimulatory activity in C57BL/6 mouse assessed as inhibition of 5'-CTATCTGACGTTCTCTGT-3'-induced IL12 production in serum at 5 mg/kg, sc administered 24 hrs prior to 5'-CTATCTGACGTTCTCTGT-3' challenge measured after 2 hrs by sandwich ELISA. The note with it: C57BL/6, sc, route subcutaneous. It is filed as functional. The gist of the method:
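C57BL/6 mice were pretreated sc in the right flank with 2, 5 or 10 mg/kg ODN. After 24 h, the TLR9 agonist ODN was given at 0.5 mg/kg sc in the left flank. Serum IL-12 was measured by ELISA 2 h later. Representative of two experiments.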
A general note: ELISA stands for enzyme-linked immunosorbent assay.

The test system of test [4] is Mus musculus. Description: Immunostimulatory activity in C57BL/6 mouse assessed as inhibition of TLR7 agonist-induced IP10 production in serum at 5 mg/kg, sc administered 24 hrs prior to TLR7 agonist challenge measured after 2 hrs by Luminex multiplex assay. It is filed as functional. Particulars: C57BL/6, sc, route subcutaneous.
Test [5] concerns Mus musculus. In words: Immunostimulatory activity in C57BL/6 mouse assessed as inhibition of 5'-CTATCTGACGTTCTCTGT-3'-induced MCP1 production in serum at 5 mg/kg, sc administered 24 hrs prior to 5'-CTATCTGACGTTCTCTGT-3' challenge measured after 2 hrs by Luminex multiplex assay. Type of test: functional. Particulars: C57BL/6, sc, route subcutaneous.
In test [6] the test system is Mus musculus. In words: Immunostimulatory activity in C57BL/6 mouse assessed as inhibition of 5'-CTATCTGACGTTCTCTGT-3'-induced TNFalpha production in serum at 5 mg/kg, sc administered 24 hrs prior to 5'-CTATCTGACGTTCTCTGT-3' challenge measured after 2 hrs by Luminex multiplex assay. It is filed as functional. The note with it: C57BL/6, sc, route subcutaneous.
In test [7] the test system is Mus musculus. Description: Immunostimulatory activity in C57BL/6 mouse assessed as inhibition of TLR3 agonist-induced TNFalpha production in serum at 10 mg/kg, sc administered 24 hrs prior to TLR3 agonist challenge measured after 2 hrs by Luminex multiplex assay.
For test [8], the system named is Mus musculus. In words: Immunostimulatory activity in C57BL/6 mouse assessed as inhibition of 5'-CTATCTGACGTTCTCTGT-3'-induced IL12 production in serum at 10 mg/kg, sc administered 48 hrs prior to 5'-CTATCTGACGTTCTCTGT-3' challenge measured after 2 hrs by sandwich ELISA. It is filed as functional. The note with it: C57BL/6, sc, route subcutaneous. The gist of the method: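 C57BL/6 mice received 10 mg/kg ODN sc in the right flank. The TLR9 agonist ODN was then given at 0.5 mg/kg sc in the left flank 24, 48 or 72 h later. Serum IL-12 was measured by ELISA 2 h after challenge. Naive serum served as reference. Representative of three experiments.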

Test [9] relates to Mus musculus. In words: Immunostimulatory activity in C57BL/6 mouse assessed as inhibition of TLR7 agonist-induced IL10 production in serum at 5 mg/kg, sc administered 24 hrs prior to TLR7 agonist challenge measured after 2 hrs by Luminex multiplex assay. Type of test: functional. Particulars: C57BL/6, sc, route subcutaneous.
In test [10] the test system is Mus musculus. Description: Immunostimulatory activity in C57BL/6 mouse assessed as inhibition of 1 mg/kg 5'-CTATCTGACGTTCTCTGT-3'-induced IL12 production in serum at 10 mg/kg, sc administered 24 hrs prior to 5'-CTATCTGACGTTCTCTGT-3' challenge measured after 2 hrs by sandwich ELISA. Type of test: functional. The gist of the method:
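C57BL/6 mice received 10 mg/kg ODN sc in the right flank. After 24 h, the CpG TLR9 agonist ODN was given sc in the left flank at 0.25, 0.5 or 1 mg/kg. Serum IL-12 was measured by ELISA 2 h after challenge. Naive mice served as reference. Representative of two experiments.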

Test [11] concerns Mus musculus. In words: Immunostimulatory activity in C57BL/6 mouse assessed as inhibition of TLR3 agonist-induced IP10 production in serum at 10 mg/kg, sc administered 24 hrs prior to TLR3 agonist challenge measured after 2 hrs by Luminex multiplex assay.
In test [12] the test system is Mus musculus. Description: Immunostimulatory activity in C57BL/6 mouse assessed as inhibition of LPS-induced KC production in serum at 10 mg/kg, sc administered 24 hrs prior to LPS challenge measured after 2 hrs by Luminex multiplex assay.
The subject of test [13] is Mus musculus. Description: Immunostimulatory activity in C57BL/6 mouse assessed as inhibition of LPS-induced IP10 production in serum at 10 mg/kg, sc administered 24 hrs prior to LPS challenge measured after 2 hrs by Luminex multiplex assay.
Test [14] deals with Mus musculus. In words: Immunostimulatory activity in C57BL/6 mouse assessed as inhibition of 5'-CTATCTGACGTTCTCTGT-3'-induced KC production in serum at 5 mg/kg, sc administered 24 hrs prior to 5'-CTATCTGACGTTCTCTGT-3' challenge measured after 2 hrs by Luminex multiplex assay. Type of test: functional. The note with it: C57BL/6, sc, route subcutaneous.
The subject of test [15] is Mus musculus. Description: Immunostimulatory activity in C57BL/6 mouse assessed as inhibition of 5'-CTATCTGACGTTCTCTGT-3'-induced MIP1a production in serum at 5 mg/kg, sc administered 24 hrs prior to 5'-CTATCTGACGTTCTCTGT-3' challenge measured after 2 hrs by Luminex multiplex assay. It is filed as functional. Particulars: C57BL/6, sc, route subcutaneous.
For test [16], the system named is Mus musculus. Description: Immunostimulatory activity in C57BL/6 mouse assessed as inhibition of TLR3 agonist-induced IL10 production in serum at 10 mg/kg, sc administered 24 hrs prior to TLR3 agonist challenge measured after 2 hrs by Luminex multiplex assay.
In test [17] the test system is Mus musculus. Description: Immunostimulatory activity in C57BL/6 mouse assessed as inhibition of TLR3 agonist-induced KC production in serum at 10 mg/kg, sc administered 24 hrs prior to TLR3 agonist challenge measured after 2 hrs by Luminex multiplex assay.
The test system of test [18] is Mus musculus. Description: Immunostimulatory activity in C57BL/6 mouse assessed as inhibition of LPS-induced TNFalpha production in serum at 10 mg/kg, sc administered 24 hrs prior to LPS challenge measured after 2 hrs by Luminex multiplex assay.

Structures are written as SMILES. Activity calls are given as the source filed them. The calls are words filed in the database; no cut-off is given here.

What is called inhibition in vivo is the change of the read-out against control, counted positive when it falls.

For the compound `COC1[C@H](n2cnc3c(=O)[nH]c(N)nc32)O[C@H](COP(=O)(S)O[C@H]2C[C@H](n3cc(C)c(N)nc3=O)O[C@@H]2COP(=O)(S)O[C@H]2C[C@H](n3cnc4c(N)ncnc43)O[C@@H]2COP(=O)(S)O[C@H]2C[C@H](n3cnc4c(=O)[nH]c(N)nc43)O[C@@H]2COP(=O)(S)O[C@H]2C[C@H](n3cc(C)c(=O)[nH]c3=O)O[C@@H]2COP(=O)(S)O[C@H]2C[C@H](n3ccc(N)nc3=O)O[C@@H]2COP(=O)(S)O[C@H]2C[C@H](n3cc(C)c(=O)[nH]c3=O)O[C@@H]2COP(=O)(S)O[C@H]2C[C@H](n3cnc4c(N)ncnc43)O[C@@H]2COP(=O)(S)O[C@H]2C[C@H](n3cc(C)c(=O)[nH]c3=O)O[C@@H]2COP(=O)(S)O[C@H]2C[C@H](n3ccc(N)nc3=O)O[C@@H]2CO)[C@H]1OP(=O)(S)OC[C@H]1O[C@@H](n2cc(C)c(=O)[nH]c2=O)C[C@@H]1OP(=O)(S)OC[C@H]1O[C@@H](n2cc(C)c(=O)[nH]c2=O)C[C@@H]1OP(=O)(S)OC[C@H]1O[C@@H](n2ccc(N)nc2=O)C[C@@H]1OP(=O)(S)OC[C@H]1O[C@@H](n2cc(C)c(=O)[nH]c2=O)C[C@@H]1OP(=O)(S)OC[C@H]1O[C@@H](n2ccc(N)nc2=O)C[C@@H]1OP(=O)(S)OC[C@H]1O[C@@H](n2cc(C)c(=O)[nH]c2=O)C[C@@H]1OP(=O)(S)OC[C@H]1O[C@@H](n2cnc3c(=O)[nH]c(N)nc32)C[C@@H]1OP(=O)(S)OC[C@H]1O[C@@H](n2cc(C)c(=O)[nH]c2=O)C[C@@H]1O` (stereo partly drawn), the inhibition in vivo at 5 mg/kg in test [1] amounted to 50%; in test [3], 66%; in test [4], 50%; in test [5], 50%; in test [6] it was 50%; in test [9] it was 50%. The inhibition in vivo at 5 mg/kg in test [14] and in test [15] was 50% in each case. Also, the result in [2], in test [7], in test [11], in test [12], in [13] and in [16] was inactive. For the same compound, the outcome in [17] and in [18] was inactive. Besides, the inhibition in vivo at 10 mg/kg in test [8] was 57%. Also, in [10], the “inhibition (INH)” value was 46%.

(Values after ChEMBL document CHEMBL1152452, “Modifications incorporated in CpG motifs of oligodeoxynucleotides lead to antagonist activity of toll-like receptors 7 and 9” (2009).)
